High-throughput results as filed in PubChem BioAssay.
This is a sample that favours compounds with a hit; in the whole collection about 2.9% have one here.
HTRA1 inhibitor = blocks human HTRA1 serine peptidase | inhibition, % at 5.96 µM | AID 504803 | recombinant HTRA1, FP-rhodamine activity-based probe, fluorescence polarization | hit rate 0.5% among 340,000; in the data active means inhibition above about 36%;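 further: 0% = enzyme with DMSO and 100% = wells lacking enzyme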
ABHD4 inh = inhibits mouse alpha/beta hydrolase domain 4; Q8VD66; purified mABHD4, FP-Rh probe fluorescence polarization; inhibition, % at 8.92 µM; hit rate 0.54% among 370,000; AID 720543;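 active means inhibition exceeding the mean over every tested compound plus 3 SD, cut at about 30% in these data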;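 further: 0% = plate median of compound wells and 100% = S159A mutant with DMSO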
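Test system: mABHD4 protein | Buffer or medium: HEPES pH 7.0 buffer, 150 mM NaCl, 0.01% Pluronic F-127 | Probe or stimulus: FP-Rh fluorescent activity-based probe, added after compound pre-incubation | Timing: Pre-incubation 45 min, probe exposure 60 min, at 25 °C | Technique: Fluorescence polarization, excitation 525 nm, emission 598 nm, BODIPY TMR filters | Repeats: Single well per compound (singlicate)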
TCR CD3 inh = human TCR-CD3 binding inhibition; TAMRA-labeled TCR probe fluorescence, biochemical; inhibition, % at 9.4 µM; hit rate 0.37% among 360,000; AID 651800;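 further: recombinant mutant TCR 2C K166C tagged with TAMRA read by polarization; 0% = receptor in buffer alone and 100% = receptor with positive control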
SIAE inh = inhibitors of human sialic acid acetylesterase SIAE | Q9HAT2 | SIAE FP-Rh probe binding, fluorescence polarization | inhibition, % at 9.66 µM | hit rate 0.69% among 370,000 | AID 1053197;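 active means inhibition above a cutoff: mean of compounds within the control limits plus 3 SD of those, cut at about 17% in these data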;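 further: 0% = plate median of compound wells and 100% = probe without SIAE protein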
Target sequence (Q9HAT2 whole entry, looked up): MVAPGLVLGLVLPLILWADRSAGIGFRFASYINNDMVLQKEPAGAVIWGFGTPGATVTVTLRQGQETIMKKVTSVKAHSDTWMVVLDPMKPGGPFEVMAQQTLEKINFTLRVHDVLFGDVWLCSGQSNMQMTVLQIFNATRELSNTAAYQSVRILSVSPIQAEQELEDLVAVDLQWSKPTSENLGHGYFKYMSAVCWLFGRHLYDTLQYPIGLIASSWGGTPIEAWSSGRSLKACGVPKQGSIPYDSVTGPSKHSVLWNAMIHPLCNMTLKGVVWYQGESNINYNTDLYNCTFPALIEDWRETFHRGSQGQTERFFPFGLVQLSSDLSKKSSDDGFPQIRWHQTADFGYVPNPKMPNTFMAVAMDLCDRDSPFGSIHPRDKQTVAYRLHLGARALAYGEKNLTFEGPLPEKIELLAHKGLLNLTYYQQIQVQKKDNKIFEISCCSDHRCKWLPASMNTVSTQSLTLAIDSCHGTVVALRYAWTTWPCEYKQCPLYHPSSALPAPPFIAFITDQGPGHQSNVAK
PRMT1 inh = inhibitors of human PRMT1 | Q99873 | recombinant PRMT1, activity-based probe fluorescence polarization | inhibition, % at 2.79 µM | hit rate 1.3% among 370,000;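 active means inhibition above about 21% made by adding two undisclosed values, limit read from the data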
ATG4B inhibitor = blocks human ATG4B protease cleavage of LC3 substrate; Q9Y4P1; ATG4B cleavage of LC3-PLA2, NBD-HPC fluorescence, 1 h; inhibition, % at 8.33 µM; hit rate 0.51% among 340,000; in the data active means inhibition above about 40%
BSA TAMRA ctr = BSA probe counter-screen for TCR-CD3 inhibitors; TAMRA-labeled BSA probe fluorescence counterscreen; AID 652035; inhibition, % at 9.4 µM; hit rate 10% among 1,200; shares compounds with TCR CD3 inh; in the data active means inhibition above about 23%;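 further: 0% = buffer low control and 100% = reference high control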
TCR-CD3 inh conf = confirmation of human TCR-CD3 interaction inhibitors; AID 652036; inhibition, % at 9.4 µM; TAMRA-labeled TCR probe fluorescence binding assay; hit rate 48% among 1,200; shares compounds with TCR CD3 inh
PRMT1 confirm = confirmation of human PRMT1 inhibitors. hit rate 42% among 3,300. shares compounds with PRMT1 inh. recombinant His-PRMT1, activity-based probe fluorescence polarization. inhibition, % at 2.79 µM;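 active means mean inhibition across replicates above the hit cutoff derived for the earlier primary screen, cut at about 22% in these data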
ABHD4 confirm = ABHD4 (mouse) inhibition, FP confirmation; shares compounds with ABHD4 inh; inhibition, % at 8.92 µM; hit rate 55% among 1,800; AID 720658; purified mABHD4, FP-Rh probe fluorescence polarization;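 active means mean inhibition across replicates above the hit cutoff set in the primary screen, cut at about 30% in these data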;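 further: 0% = wild-type ABHD4 with DMSO and 100% = catalytically dead S159A mutant with DMSO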
SIAE confirm = confirmation of human SIAE inhibitors | shares compounds with SIAE inh | SIAE FP-Rh activity-based probe, fluorescence polarization | inhibition, % at 9.66 µM | hit rate 13% among 2,300;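 active means mean inhibition of the replicates above the hit cutoff set in the primary screen, cut at about 17% in these data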;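 further: 0% = SIAE with DMSO and probe and 100% = probe without SIAE; inhibitors lower polarization as more probe stays unbound to SIAE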
Numbers without * were called inactive; · = not tested or not shown; + = active, no number; ! = not confirmed by another sample. Unless noted, no stated cut-off is given here; in the data, active means inhibition above about 19%; inactive means the rest.

SMILES	HTRA1 inhibitor	ABHD4 inh	TCR CD3 inh	SIAE inh	PRMT1 inh	ATG4B inhibitor	BSA TAMRA ctr	TCR-CD3 inh conf	SIAE confirm	others
O=C(NCCc1ccccc1)c1ccc(S(=O)(=O)N2CCCCC2)cc1	5	5	6	2	1	·	·	·	·
O=Cc1ccc(-c2ccccc2C(=O)O)o1	-1	-2	-2	1	4	-1	·	·	·
O=c1c(O)c(-c2ccc(O)c(O)c2)oc2cc(O)cc(O)c12	21	34*	19*	18*	15	-7	-20	18	4	ABHD4 confirm=33*
c1ccc(CC2CCN(c3nnnn3-c3ccccc3)CC2)cc1	-18	-5	4	-3	-3	-1	·	·	·
CCCCCCCCSC1=CC(=O)C(OC)=C(OC)C1=O	-8	39*	-5	21*	39*	·	·	·	6	PRMT1 confirm=88*;ABHD4 confirm=52*
Oc1ccc(/C=N/n2c(COc3ccccc3)n[nH]c2=S)cc1O	25	36*	32*	2	3	-6	-14	22*	·	ABHD4 confirm=23
CN(Cc1ccccc1)C(=O)OCc1cn(Cc2ccc(F)c(F)c2)nn1	·	4	·	-8	-1	·	·	·	·
O=C1C(Cl)=C(N2CCOCC2)C(=O)N1c1ccccc1F	-6	8	1	-3	40*	3	·	·	·	PRMT1 confirm=13
O=C(COC(=O)c1cc(-c2cccc3ccccc23)nc2ccccc12)NC1CCS(=O)(=O)C1 (centres undefined)	31	38*	30*	25*	25*	-23	54*	38*	15	ABHD4 confirm=8
C[c-]1[c-](C)[c-](C)[c-](C)[c-]1C.[Fe].c1cc2nccc(N3CCCC3)[c-]2c1 (centres undefined)	14	33*!	49*	8	26*	11	2	19*!	·	PRMT1 confirm=8;ABHD4 confirm=30*
CCO/C(C)=N/Oc1cccc(N(C)C)c1	·	43*	26*	23*	15	·	10	2	12
Cn1c(=O)c2c(-c3ccccc3)n(-c3ccc(N)cc3)cc2n(C)c1=O	·	58*	29*	22*	17	·	14	16	13	ABHD4 confirm=26
Cc1cc(-c2csc(NC(=O)C3=COCCO3)n2)c(C)n1C	10	10	22*	26*	1	1	-10	-3	-2
O=c1[nH]c2ccc(S(=O)(=O)N3CCN(c4ccccc4)CC3)cc2[nH]c1=O	-2	-9	-5	0	4	-7	·	·	·
COC(=O)C1=C(C(C)=O)C(c2ccc(C)cc2)n2nnnc2N1 (centres undefined)	5	7	9	10	0	-3	·	·	·
COc1ccccc1C(=O)NNC(=O)c1ccc2ccccc2c1O	6	25	32*	20*	2	·	1	38*	5
C=CCn1c(CNC(=O)c2cccs2)nnc1SCC(=O)Nc1ccc(C(=O)O)cc1	4	-6	-5	8	-1	-6	·	·	·
Cc1ccc(/C=C2\C(=O)NC(=O)N2C)o1	-1	2	0	19*	36*	3	·	·	0	PRMT1 confirm=37*
CC(C)(C)C(=O)O[C@@H]1CCC[C@@]2(C(=O)N(Cc3ccccc3)c3ccccc32)[C@H]1NC(=O)CCc1ccccc1	·	-8	·	3	-4	·	·	·	·
O=C(CSc1nnc(-c2ccco2)n1-c1ccc(Cl)cc1)Nc1ccc(S(=O)(=O)Nc2nccs2)cc1	·	-14	·	-8	-3	·	·	·	·
O=S1(=O)c2c(cccc2N2CC[C@@H](O)C2)OCCCN1C1CC1	·	1	·	10	-3	·	·	·	·
CCOC(=O)c1ccc(S(=O)(=O)N2CCN(Cc3cc4c(cc3O)OCO4)CC2)cc1	7	7	2	6	11	-2	·	·	·
CN(CC#CC1=CCCCC1)/C(N)=N/C(=O)OCc1ccccc1	·	-7	·	0	2	·	·	·	·
O=C(O)c1cc(O)c2c(c1)[C@@H]([C@H]1c3cc(C(=O)O)cc(O)c3C(=O)c3c(O[C@@H]4O[C@H](CO)[C@@H](O)[C@H](O)[C@H]4O)cccc31)c1cccc(OC3O[C@H](CO)[C@@H](O)[C@H](O)[C@H]3O)c1C2=O (some centres undefined)	26	27	153*	68*	32*	4	-13	109*	·	PRMT1 confirm=13
CN(C)C(=O)c1cccc(-c2cnc3c(NC=O)cc(-c4ccccc4N(C)C)cn23)c1	·	74*	42*	29*	137*	·	21	16	2	PRMT1 confirm=29*;ABHD4 confirm=71*
SMILES	HTRA1 inhibitor	ABHD4 inh	TCR CD3 inh	SIAE inh	PRMT1 inh	ATG4B inhibitor	BSA TAMRA ctr	TCR-CD3 inh conf	SIAE confirm	others
Nc1cc2nc3ccccc3oc-2cc1=O	30	47*	23*	20*	24*	-6	1	15	7	ABHD4 confirm=29
Cc1cc2ccccc2n1CCNC(=O)c1ccc(S(=O)(=O)N2CCCCC2)cc1	27	58*	63*	37*	3	-14	5	6	-3	ABHD4 confirm=193*
Cc1cccc(N2C(=O)CC(Sc3nccc(C)n3)C2=O)c1 (centres undefined)	11	-3	8	0	6	-2	·	·	·
CCOC(=O)CC[C@@]1(C(=O)OCC)C[C@@H](CC(=O)NCCCN2CCCC2=O)C(=O)N2CCCC=C21	·	0	·	5	5	·	·	·	·
COc1ccc(C2CC3CN(C4CCCCC4)C(=O)C3N2C)cc1 (centres undefined)	·	7	·	6	4	·	·	·	·
O=C(C(=O)N1CCC(CNS(=O)(=O)c2ccccc2)CC1)c1cc2ccccc2o1	·	2	-7	1	8	·	·	·	·
COc1ccc(CN2C(=O)c3ccccc3C(/C=N/OCc3ccc(Cl)cc3)C2=O)cc1 (centres undefined)	-14	-11	-3	1	0	28	·	·	·
O=C1CCC(=O)c2ccc3c4c(ccc1c24)CC3	1	28	34*	19*	27*	-3	-5	2	-6	PRMT1 confirm=6
COC(=O)C(NNc1ccc(F)cc1)(NC(=O)c1ccccc1)C(F)(F)F (centres undefined)	-4	4	2	-1	1	1	·	·	·
Cc1ccccc1CS(=O)(=O)Cc1ccc(C(=O)Nc2ccccc2C)o1	·	1	·	-1	2	·	·	·	·
O=C1CCCC/C1=C\Nc1ccc(O)cc1	17	54*	42*	22*	26*	3	-5	1	4	ABHD4 confirm=13
Nc1cnccc1C(=O)O	20	86*	65*	20*	71*	-5	33*	25*	5	PRMT1 confirm=14;ABHD4 confirm=22
